SR-BI HDL uptake: mouse SR-BI HDL lipid transfer inhibition | Q61009 | ldlA[mSR-BI] CHO cells, DiI-HDL uptake fluorescence, 3 h | inhibition, % at 12.5 µM | hit rate 0.96% among 320,000 | AID 488896;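 active means mean replicate inhibition of at least 70% and a set share of replicates each scoring 70 or more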;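 further: 0% = median of neutral control wells and 100% = median of positive control wells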
Neddylation inh: inhibitors of human cullin neddylation | P61081+Q13564 | inhibition, % at 25 µM | hit rate 0.58% among 360,000 | TR-FRET cullin neddylation, biochemical; in the data active means inhibition above about 36%
Target sequence (P61081 whole entry, looked up): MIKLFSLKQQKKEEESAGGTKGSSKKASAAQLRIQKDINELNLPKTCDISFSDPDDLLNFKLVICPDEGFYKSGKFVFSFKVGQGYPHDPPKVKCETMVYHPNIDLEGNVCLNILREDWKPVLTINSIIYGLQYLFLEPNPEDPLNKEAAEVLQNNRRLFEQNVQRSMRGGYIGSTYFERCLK
Target sequence (Q13564 whole entry, looked up): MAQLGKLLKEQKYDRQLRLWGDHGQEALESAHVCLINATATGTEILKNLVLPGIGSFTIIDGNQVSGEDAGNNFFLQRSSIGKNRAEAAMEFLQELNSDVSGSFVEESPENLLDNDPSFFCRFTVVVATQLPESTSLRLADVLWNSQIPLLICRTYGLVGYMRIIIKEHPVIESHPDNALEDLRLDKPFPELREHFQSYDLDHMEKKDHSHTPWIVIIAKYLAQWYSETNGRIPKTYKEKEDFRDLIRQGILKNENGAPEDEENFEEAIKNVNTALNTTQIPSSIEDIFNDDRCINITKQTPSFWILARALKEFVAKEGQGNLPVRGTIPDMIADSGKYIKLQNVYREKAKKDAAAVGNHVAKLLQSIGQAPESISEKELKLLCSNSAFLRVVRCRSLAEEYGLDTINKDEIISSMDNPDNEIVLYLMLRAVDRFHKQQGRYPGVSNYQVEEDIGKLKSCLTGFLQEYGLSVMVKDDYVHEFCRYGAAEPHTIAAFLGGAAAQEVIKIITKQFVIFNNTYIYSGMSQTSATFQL
UBC13 polyUb: inhibitors of human UBC13 polyubiquitin chain formation; TR-FRET; inhibition, % at 20 µM; hit rate 0.47% among 330,000; in the data active means inhibition above about 45%, passing the limit was not always enough
SR-BI uptake up: activators of SR-BI mediated HDL lipid uptake; CHO ldlA[mSR-BI] cells, DiI-HDL uptake fluorescence, 3 h; 100 = double the neutral-control signal; activation, % at 12.5 µM; hit rate 0.096% among 320,000; AID 504775;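 active means mean replicate activation of at least 60% and every replicate at or above 60%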;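 further: 0% = median plate neutral-control signal and 100% = twice that signal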
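System: CHO ldlA[mSR-BI] cells / Medium: HEPES-buffered (25 mM, pH 7.4) F12 plus 0.5% BSA / Probe or stimulus: labelled HDL, 10 µg/mL / Doses: single compound concentration, delivered by pin transfer / Schedule: 3 h, 37 °C / Measured by: DiI fluorescence, bottom read / Measure: cell-associated DiI fluorescence as measure of HDL uptake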
* hit, by the source's call. Sampled rows, rich in hits. Any-hit rate of the full collection: about 1.9%.

How did O=[N+]([O-])c1ccc(-c2nc(Nc3ccc(O)cc3)c3ccccc3n2)cc1 do in these assays?
SR-BI HDL uptake: 91*; Neddylation inh: -15; UBC13 polyUb: -6; SR-BI uptake up: -91

Results for C#CCOCCOCCOCCNc1nc(N2CCN(C(=O)CCCCCCCCCCNC(=O)[C@H]([C@@H](C)CC)n3cc(CCCCN=C(N)N)nn3)CC2)nc(N2CCN(C(=O)CCCCCCCCCCNC(=O)[C@H]([C@@H](C)CC)n3cc(CCCCN=C(N)N)nn3)CC2)n1 ?
UBC13 polyUb: 126*

How did Clc1cccc(-c2cc3nc4c(c(N5CCOCC5)n3n2)CCCC4)c1 do in these assays?
SR-BI HDL uptake: 77*; UBC13 polyUb: 12; SR-BI uptake up: -77

Results for O=C(CSc1ccccc1)N1CCCC(Nc2ccccc2)C1 (stereo not given) ?
SR-BI HDL uptake: 4; Neddylation inh: -7; UBC13 polyUb: 5; SR-BI uptake up: -4

Results for Cc1cc(F)ccc1NC(=O)CCc1c(C)nn(-c2ccc(N3CCCCC3)nn2)c1C ?
SR-BI HDL uptake: 82*; Neddylation inh: -7; UBC13 polyUb: -5; SR-BI uptake up: -82

What do the screens show for `C#CCOCCOCCOCCNc1nc(N2CCN(C(=O)[C@H](Cc3cc4ccccc4[nH]3)n3cc([C@@H](N)C(C)CC)nn3)CC2)nc(N2CCN(C(=O)[C@H](CCCCN)n3cc([C@@H](N)CO)nn3)CC2)n1` (stereo not given in full)?
UBC13 polyUb: 110*

How did Cc1cccc(NC(=O)c2sc3nc(C)nc(N4CCOCC4)c3c2C)c1 do in these assays?
Neddylation inh: -86

Results for O=C(Nc1ncc(Cc2cccc(Cl)c2Cl)s1)c1ccc([N+](=O)[O-])cc1 ?
SR-BI HDL uptake: 66; Neddylation inh: 5; UBC13 polyUb: -22; SR-BI uptake up: -66

How did CN(CC(=O)Nc1ccccc1Cl)C(=O)COC(=O)Cc1ccc(F)cc1 do in these assays?
SR-BI HDL uptake: -4; Neddylation inh: -20; UBC13 polyUb: 6; SR-BI uptake up: 4

How did COc1cc2c(cc1NC(=S)Nc1cccc3ccccc13)oc1ccccc12 do in these assays?
SR-BI HDL uptake: 77*; Neddylation inh: 4; UBC13 polyUb: -15; SR-BI uptake up: -77

What do the screens show for `N=c1c(-c2nc3ccccc3[nH]2)cc(C(=O)c2ccco2)nn1-c1ccccc1`?
SR-BI HDL uptake: 73*; Neddylation inh: -19; UBC13 polyUb: -56; SR-BI uptake up: -73

How did CSc1nc(=S)c2[nH]c(=S)[nH]c2[nH]1 do in these assays?
SR-BI HDL uptake: 9; Neddylation inh: -48; SR-BI uptake up: -9

What do the screens show for `COc1ccc(OC)c(NC(=O)COC(=O)COc2ccc(Nc3ccccc3)cc2)c1`?
SR-BI HDL uptake: 5; Neddylation inh: 6; UBC13 polyUb: -19; SR-BI uptake up: -5

Results for COc1ccc(-n2nc(C(=O)NCC(=O)NCCCN3CC(C)CC(C)C3)c3ccccc3c2=O)cc1OC (stereo not given) ?
Neddylation inh: -15; UBC13 polyUb: 6

What do the screens show for `CC(C)N=C(NS(=O)(=O)c1ccccc1)C(Cl)(Cl)Cl`?
SR-BI HDL uptake: -3; Neddylation inh: -3; UBC13 polyUb: -1; SR-BI uptake up: 3

How did CC1=C(C)/C(=N\OS(=O)(=O)c2ccc(C)cc2)C=CC1=O do in these assays?
SR-BI HDL uptake: 91*; Neddylation inh: 26; SR-BI uptake up: -91

Results for CN1CCc2c(sc3c2C(=O)NC(c2ccccn2)N3)C1 (stereo not given) ?
SR-BI HDL uptake: -5; Neddylation inh: 48*; UBC13 polyUb: -34; SR-BI uptake up: 5

How did CCn1c2ccccc2c2nc3cc(OC)c(OC)cc3nc21 do in these assays?
SR-BI HDL uptake: 26; Neddylation inh: 48*; UBC13 polyUb: 7; SR-BI uptake up: -26

What do the screens show for `Nc1nc(-c2ccccc2)c(N=Nc2ccccc2Cl)s1`?
SR-BI HDL uptake: 88*; Neddylation inh: -86; UBC13 polyUb: -197; SR-BI uptake up: -88

What do the screens show for `CCCOc1ccc(Br)cc1/C=N/NC(=O)c1cc(OC)c(OC)c(OC)c1`?
SR-BI HDL uptake: 76*; Neddylation inh: 3; UBC13 polyUb: -10; SR-BI uptake up: -76

What do the screens show for `O=S(=O)(Nc1nc2ccccc2nc1Nc1ccc2c(c1)OCCO2)c1cccs1`?
SR-BI HDL uptake: 26; Neddylation inh: 42*; UBC13 polyUb: -6; SR-BI uptake up: -26

How did C=CCn1c(SCC(=O)N(CCOC)c2c(N)n(CCCC)c(=O)[nH]c2=O)nnc1-c1ccc(Cl)cc1 do in these assays?
SR-BI HDL uptake: -12; Neddylation inh: 0; UBC13 polyUb: -3; SR-BI uptake up: 12

How did COc1ccc(S(=O)(=O)Nc2nc3ccccc3nc2NCC2CCCO2)cc1 (stereo not given) do in these assays?
Neddylation inh: 33; UBC13 polyUb: -16

How did Cc1cc(Cl)ccc1OCC(=O)N1CCCCC1 do in these assays?
SR-BI HDL uptake: 0; Neddylation inh: 7; UBC13 polyUb: 0; SR-BI uptake up: 0

What do the screens show for `CCCC1CCC(c2ccc(C(N)=O)cc2)CC1` (stereo not given)?
SR-BI HDL uptake: -37; Neddylation inh: 4; UBC13 polyUb: -4; SR-BI uptake up: 37

How did CCN1C(=O)/C(=C\C=C2/C=CC=CN2CC)SC1=S do in these assays?
SR-BI HDL uptake: -21; Neddylation inh: -134; UBC13 polyUb: inactive; SR-BI uptake up: 21

Results for Cc1cccc(C)c1NC(=O)C(c1ccccc1)N1CCN(c2ccc(C(F)(F)F)cn2)CC1 (stereo not given) ?
Neddylation inh: 13

Source: PubChem
